Screening data as filed in PubChem.
This is a sample that favours compounds with a hit; in the whole collection about 1.9% have one here.
p-CIP stab down = p/CIP protein destabilization; decrease of EGFP signal, % at 10 µM; hit rate 0.01% among 290,000; F442A p/CIP-EGFP cells, EGFP fluorescence, 16 h; Q05BA5;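 active = EGFP signal decrease of at least 30% at 10 µM or well 3 SD below plate mean, unless failing retest; inactive = the rest, including hits failing retest or dose response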
UBC9 SUMO inh = blocks human SUMOylation mediated by UBC9. P63279. HTRF SUMOylation assay, SAE1/SAE2 + UBC9, in vitro. inhibition, % at 35 µM. hit rate 0.36% among 290,000. AID 2006; in the data active = inhibition above about 50%, passing the limit was not always enough
Target sequence (P63279 whole entry, looked up): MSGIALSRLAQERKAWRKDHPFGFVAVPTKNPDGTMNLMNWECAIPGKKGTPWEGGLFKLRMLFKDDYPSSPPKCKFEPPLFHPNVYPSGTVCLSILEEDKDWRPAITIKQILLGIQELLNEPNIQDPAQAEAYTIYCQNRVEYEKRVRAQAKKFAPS
CTSL1 counter = counter-screen for PFM18AAP inhibitors: inhibitors of F. hepatica cathepsin L1. recombinant F. hepatica cathepsin L1, Z-Leu-Arg-MCA fluorescence. inhibition, % at 5.96 µM. hit rate 0.49% among 300,000;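 active = inhibition above the mean of all tested compounds plus 3 SD, set per screening campaign, cut at about 17% in these data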;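 also: 0% = plate median of test compound wells and 100% = 1 µM Z-Phe-Ala-diazomethylketone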
VIM-2 inhibitor = inhibitors of Pseudomonas aeruginosa VIM-2 metallo-beta-lactamase; purified VIM-2, nitrocefin hydrolysis, epi-absorbance fluorescence; inhibition, % at 5.6 µM; hit rate 0.89% among 290,000;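 active = inhibition above the mean of all tested compounds plus 3 SD, cutoff set per screening run, cut at about 7.5% in these data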;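 also: red hydrolysis product quenches plate fluorescence so inhibitors raise well fluorescence; 0% = enzyme with DMSO and 100% = DMSO without enzyme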
T cell HTS = T cell immune modulation candidate. hit rate 0.068% among 330,000. response (vesicle binding), % at 7 µM. AID 2052. 2C CD8+ T cell-vesicle binding, flow cytometry; stronger effect = lower value;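 active = response, share of CD8 T cells binding vesicles, and their 90th percentile fluorescence all below set limits, cut at about 80% in these data, passing the limit was not always enough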;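 also: values below 100% mean blocked vesicle binding to the CD8+ T cells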
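Incubation: binding step 1.5 h, 37 °C, antibody labelling 20 min, ice; system: murine 2C transgenic CD8+ T lymphocytes; technique: cytometric PE anti-B7-1 and Alexa647 anti-CD8 signals after 1% paraformaldehyde fixation; also added: QL9-charged Drosophila Ld/ICAM-1/B7-1 vesicles; control set: naked versus QL9-loaded vesicles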
IMP-1 inh = inhibitors of Pseudomonas aeruginosa IMP-1 metallo-beta-lactamase | inhibition, % at 5.6 µM | hit rate 0.45% among 290,000 | purified IMP-1, nitrocefin hydrolysis, epi-absorbance fluorescence;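 active = inhibition above the mean plus 3 SD of all compounds in the same screening run, cut at about 4.5% in these data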;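 also: 0% = IMP-1 with DMSO and 100% = DMSO wells lacking enzyme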
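System: Purified IMP-1 | Read-out basis: Percent enzyme inhibition | Controls: IMP-1 with DMSO as 0%, enzyme-free DMSO as 100% | Replicates: One well per compound | Doses: 5.6 µM nominal single concentration | Detection: Epi-absorbance fluorescence, 480 nm excitation, 530 nm emission | Incubation: 25 °C, 15 min preincubation, 25 min reaction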
* hit, by the source's call.

What do the screens show for `CCOC(=O)c1c(N)sc2c1CCSC2`?
p-CIP stab down: -11.9; UBC9 SUMO inh: 7.7; CTSL1 counter: -1.7; VIM-2 inhibitor: 0.1; T cell HTS: 305.2; IMP-1 inh: 14.1*

What do the screens show for `Cc1cc(=O)[nH]c2ccc(S(=O)(=O)NC3CCCCC3)cc12`?
p-CIP stab down: 3.4; UBC9 SUMO inh: 2.9; CTSL1 counter: -2.0; VIM-2 inhibitor: -3.9; T cell HTS: 314.7; IMP-1 inh: -1.3

Results for CN(C1CCCCC1)S(=O)(=O)c1cccc(C(=O)OCC(=O)NC2CCCc3ccccc32)c1 (stereo not given) ?
p-CIP stab down: -6.7; UBC9 SUMO inh: 7.1; CTSL1 counter: 5.0; VIM-2 inhibitor: -2.3; T cell HTS: 331.0; IMP-1 inh: -3.0

Results for COc1ccccc1Oc1c(C)oc2cc(OC(=O)c3ccco3)ccc2c1=O ?
p-CIP stab down: 0.5; UBC9 SUMO inh: 51.6*; CTSL1 counter: -8.4; VIM-2 inhibitor: -1.6; T cell HTS: 162.9; IMP-1 inh: -1.1

How did O=[N+]([O-])c1cc(Cl)cc(/C=N\Nc2ccccn2)c1O do in these assays?
p-CIP stab down: 2.2; UBC9 SUMO inh: -134.9; CTSL1 counter: 1.3; VIM-2 inhibitor: -1.4; T cell HTS: 356.6; IMP-1 inh: -1.7

Results for CCC1CCCN1Cn1cnc2c([nH]c3ccc(Cl)cc32)c1=O (stereo not given) ?
p-CIP stab down: -3.6; UBC9 SUMO inh: 11.1; CTSL1 counter: 18.7*; VIM-2 inhibitor: 3.5; T cell HTS: 248.6; IMP-1 inh: -0.2

What do the screens show for `CCn1nc(C(=O)NCCc2ccc3c(c2)OCCO3)c2ccccc2c1=O`?
T cell HTS: 46.8*

What do the screens show for `CCCCc1cc(=O)oc2c(CN3CCCC3)c(O)ccc12`?
p-CIP stab down: 4.2; UBC9 SUMO inh: 7.9; CTSL1 counter: 8.8; VIM-2 inhibitor: -0.8; T cell HTS: 630.3; IMP-1 inh: 0.8

How did CC(C)=CCSc1nnc([C@@H](NC(=O)OC(C)(C)C)C(C)C)o1 do in these assays?
p-CIP stab down: -3.9; UBC9 SUMO inh: -13.0; CTSL1 counter: 36.5*; VIM-2 inhibitor: -3.1; T cell HTS: 511.9; IMP-1 inh: -2.8

How did COc1ccc(/C=C2\CCC(C3CCCC3)C2=O)c(OC)c1OC (stereo not given) do in these assays?
p-CIP stab down: -16.5; UBC9 SUMO inh: 19.0; CTSL1 counter: 5.9; VIM-2 inhibitor: 0.1; T cell HTS: 348.0; IMP-1 inh: -3.7

How did N#CC1=C(N)Oc2n[nH]c(-c3cccs3)c2C1c1cccs1 (stereo not given) do in these assays?
p-CIP stab down: -10.0; UBC9 SUMO inh: 83.9; CTSL1 counter: -0.1; VIM-2 inhibitor: 8.2*; T cell HTS: 297.8; IMP-1 inh: 3.2

What do the screens show for `CN(c1ccccc1)S(=O)(=O)c1cccc(NS(=O)(=O)c2ccc(/C=C/C(=O)O)cc2)c1`?
p-CIP stab down: -5.9; UBC9 SUMO inh: -1.2; CTSL1 counter: 0.1; VIM-2 inhibitor: -2.8; T cell HTS: 253.6; IMP-1 inh: -1.6

Results for CCOc1ccc2noc3c2c1C(=O)c1ccccc1-3 ?
p-CIP stab down: 10.1; UBC9 SUMO inh: 8.4; CTSL1 counter: 1.5; VIM-2 inhibitor: 2.7; T cell HTS: 703.9; IMP-1 inh: -0.4

How did CCn1c(=O)c2sccc2n2c(CCCC(=O)N3CCN(c4ccccn4)CC3)nnc12 do in these assays?
p-CIP stab down: 11.0; UBC9 SUMO inh: 7.6; CTSL1 counter: -0.8; VIM-2 inhibitor: 8.8*; T cell HTS: 399.0; IMP-1 inh: -0.4

What do the screens show for `O=C(NCc1ccccc1)C1CCCN(S(=O)(=O)c2cccc3nonc23)C1` (stereo not given)?
p-CIP stab down: -4.4; UBC9 SUMO inh: 13.0; CTSL1 counter: -4.8; VIM-2 inhibitor: -0.6; T cell HTS: 466.8; IMP-1 inh: -0.7

How did C/C(O)=c1/c(=O)nc2cccc3c2=c1c1ccccc1c3=O do in these assays?
p-CIP stab down: 2.4; UBC9 SUMO inh: 18.8; VIM-2 inhibitor: 10.2*; T cell HTS: 97.5; IMP-1 inh: 3.8

Results for O=[N+]([O-])c1cc(Cl)c(O)c2ncccc12 ?
p-CIP stab down: -3.5; UBC9 SUMO inh: 59.1*; VIM-2 inhibitor: -0.3; IMP-1 inh: -5.5

What do the screens show for `CCn1c(=NC(=O)CN2C(=O)CCC2=O)sc2c(OC)ccc(OC)c21`?
p-CIP stab down: -0.3; UBC9 SUMO inh: -1.6; CTSL1 counter: 0.9; VIM-2 inhibitor: -0.4; T cell HTS: 497.6; IMP-1 inh: 4.6*

What do the screens show for `O=C(O)CN1CCCC1=Nc1ccccc1`?
p-CIP stab down: -11.6; UBC9 SUMO inh: -1.5; CTSL1 counter: 0.6; VIM-2 inhibitor: 2.5; T cell HTS: 204.4; IMP-1 inh: 4.8*

Results for Cc1cccc(N2C(=O)c3cccc4cccc(c34)C2=O)c1 ?
p-CIP stab down: -8.2; UBC9 SUMO inh: 5.9; CTSL1 counter: -0.5; VIM-2 inhibitor: -3.0; T cell HTS: 201.4; IMP-1 inh: -2.7

How did COc1ccc(OC)c(Cc2nnc(CCC(=O)NCc3nc4ccccc4s3)o2)c1 do in these assays?
p-CIP stab down: 1.4; UBC9 SUMO inh: 5.0; CTSL1 counter: 2.4; VIM-2 inhibitor: -2.9; T cell HTS: 79.7; IMP-1 inh: -2.9

Results for O=C(Cc1ccccc1)N/N=C/c1ccc2cccc(O)c2n1 ?
p-CIP stab down: -7.4; UBC9 SUMO inh: 11.5; CTSL1 counter: 3.0; VIM-2 inhibitor: -1.0; T cell HTS: 256.8; IMP-1 inh: -3.9

What do the screens show for `COc1cc(OC)c2ccc(=O)oc2c1`?
T cell HTS: 0.0

Results for CC(C)C[C@H](N)c1nnc(S(=O)(=O)Cc2cccc(F)c2)o1 ?
p-CIP stab down: -4.7; UBC9 SUMO inh: 4.1; CTSL1 counter: 72.3*; VIM-2 inhibitor: -2.6; IMP-1 inh: -2.5

Results for CC1CCCCC1NC(=O)C1CCC(CNS(=O)(=O)c2ccccc2)CC1 (stereo not given) ?
p-CIP stab down: -7.3; UBC9 SUMO inh: 23.0; CTSL1 counter: -2.1; VIM-2 inhibitor: -2.1; T cell HTS: 328.5; IMP-1 inh: -1.3

Results for N#C/C(=C\c1cccs1)C(=O)Nc1ccccn1 ?
p-CIP stab down: -29.8; UBC9 SUMO inh: 13.3; CTSL1 counter: 4.2; VIM-2 inhibitor: -0.9; T cell HTS: 219.4; IMP-1 inh: -2.0

Results for CCCC(=O)NC(c1ccccc1Cl)c1ccc2cccnc2c1O (stereo not given) ?
p-CIP stab down: -13.5; UBC9 SUMO inh: 92.8*; CTSL1 counter: -2.0; VIM-2 inhibitor: -1.5; T cell HTS: 654.2; IMP-1 inh: -3.5

Results for COc1ccc(NC(=O)N(C)C[C@H]2Oc3c(NC(=O)Cc4ccccc4)cccc3C(=O)N([C@H](C)CO)C[C@@H]2C)cc1 ?
T cell HTS: 265.6
